In the library only some 2.7% were active in any assay of this set; here they are far more common.
OXTR potentiator – human OXTR potentiation; CHO-OTR cells, Fluo-8 calcium fluorescence, potentiator mode; 0% = oxytocin EC15, 100% = EC100; AID 2445; P30559; 320,000 tested, 0.061% active; activation, % at 3 µM;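 active means activation above that plate's cutoff, the mean activation of tested compounds plus 3 SD, cut at about 6.6% in these data, passing the limit was not always enough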
Target sequence (P30559 whole entry, looked up): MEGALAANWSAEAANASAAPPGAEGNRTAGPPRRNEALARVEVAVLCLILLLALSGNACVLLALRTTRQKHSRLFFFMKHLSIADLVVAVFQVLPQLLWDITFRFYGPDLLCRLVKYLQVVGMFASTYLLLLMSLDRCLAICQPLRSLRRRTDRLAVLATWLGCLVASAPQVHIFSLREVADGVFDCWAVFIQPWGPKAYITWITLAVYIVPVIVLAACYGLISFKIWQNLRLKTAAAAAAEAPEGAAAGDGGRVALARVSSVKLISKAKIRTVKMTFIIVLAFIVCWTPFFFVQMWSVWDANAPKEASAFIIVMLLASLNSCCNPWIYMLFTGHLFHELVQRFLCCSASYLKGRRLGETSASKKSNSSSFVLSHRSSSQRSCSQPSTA
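assay system = CHO-OTR cells, human receptor | schedule = compound 6 min at room temperature before oxytocin, 100 s read | detection = Fluo-8 intracellular calcium fluorescence, ex 470-495, em 515-575 nm | evaluation = normalized max/min fluorescence ratio, % activation | control set = EC15 oxytocin alone as 0%, 75 nM oxytocin (EC100) as 100%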
CHO parental Ca – counter-screen for OX1R antagonists: effect in parental CHO cells. 330,000 tested, 0.63% active. parental CHO-K1, ATP-induced calcium, Fluo-8 fluorescence. inhibition, % at 5.6 µM;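 active means inhibition above that plate's mean sample inhibition plus 3 SD, cut at about 26% in these data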
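Material: Parental CHO cells | Reagent: ATP | Compound dosing: Single nominal dose of 5.6 µM per compound | Detection: Intracellular calcium via Fluo-8 no-wash fluorescent dye | Read-out: % inhibition of ATP-induced calcium mobilization | Benchmarks: Low control ATP plus DMSO, high control DMSO only | Replicates: Singlicate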
OX1R antag-1 – human HCRTR1 antagonism | O43613 | CHO/OX1R cells, Fluo-8 calcium fluorescence, orexin A | inhibition, % at 5 µM | 330,000 tested, 0.43% active;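 active means inhibition above its plate's threshold, mean inhibition of all tested compounds on the plate plus 3 SD, cut at about 37% in these data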
V1R ag counter – counter-screen for oxytocin receptor agonists: human V1a receptor agonists | P37288 | CHO-V1R cells, Fluo-8 calcium fluorescence, agonist mode; 0% DMSO, 100% 3 nM vasopressin | activation, % at 3 µM | 320,000 tested, 0.25% active;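 active means activation above the mean activation of all tested compounds plus 3 SD, per screening run, cut at about 20% in these data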;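 further: signal is peak over basal fluorescence ratio across a 100 second FLIPR read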
OXTR ag – human OXTR agonism; CHO-OTR cells, Fluo-8 calcium fluorescence; normalized: DMSO 0%, oxytocin 100%; AID 2435; activation, % at 3 µM; 320,000 tested, 0.32% active;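 active means activation above the mean of all tested compounds plus 3 SD, cutoff set per screening run, cut at about 20% in these data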;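 further: peak over basal fluorescence ratio from a 100 s FLIPR kinetic read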
OX1R antag-2 – OX1R (human) antagonism | OX1R-expressing cells, FRET antagonist read-out | 330,000 tested, 1.8% active | O43613 | inhibition, % at 6.6 µM; in the data active means inhibition mostly above about 38%, no sharp cut-off; inactive means mostly below about 40%
OX1R HTRF conf – OX1R (human) antagonism, HTRF confirmed; shares compounds with OX1R antag-2; OX1R-expressing cells, HTRF antagonist assay; inhibition, % at 6.6 µM; 1,800 tested, 49% active; AID 492964; in the data active means inhibition above about 55%;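 further: CHO cells expressing OX1R stimulated with orexin A at about EC80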
CHO-K1 HTRF – counter-screen for OX1R antagonists: effect in parental CHO-K1 cells; 1,800 tested, 48% active; inhibition, % at 6.6 µM; shares compounds with OX1R antag-2; HTRF counterscreen; AID 493232; in the data active means inhibition above about 17%
Numbers stand for hits; n = inactive; x = no result given.

SMILES	OXTR potentiator	CHO parental Ca	OX1R antag-1	V1R ag counter	OXTR ag	OX1R antag-2	OX1R HTRF conf	CHO-K1 HTRF
O=C(N/N=C/c1cc(Cl)c(O)c(Cl)c1)c1cc2c(ccc3ccccc32)o1	n	n	n	n	n	92	n	n
Cn1nnnc1Sc1ccc(C(=O)O)cc1[N+](=O)[O-]	n	n	n	n	n	90.4	n	54.2
COc1ccc(C(=O)Nc2nc(-c3cccs3)cs2)cc1	n	n	n	n	n	90	65	20
CCOC(=O)c1c(NC(=O)COC(=O)c2ccccn2)sc(C)c1C	n	n	n	n	n	n	x	x
c1ccc(CN2CCN(C3CCCSc4ccccc43)CC2)cc1 (stereo unspecified)	n	n	n	n	n	87	79	n
O=C(COc1ccc(C(=S)N2CCCC2)cc1)Nc1ccccc1C(F)(F)F	n	n	n	n	n	83	72	n
CCn1c(SCC(=O)NCCc2ccccc2)nc2c([nH]c3ccccc32)c1=O	n	n	n	n	n	n	x	x
O=c1oc(-c2ccccc2)nc2sc3c(c12)CCC3	n	n	n	n	n	n	x	x
O=C(NCc1ccco1)C1CCCN(S(=O)(=O)c2cccc3nsnc23)C1 (stereo unspecified)	n	n	n	n	n	78	n	34
O=C(NCCc1ccco1)C(=O)NCC1OCCCN1S(=O)(=O)c1ccc(F)cc1 (stereo unspecified)	n	n	n	n	n	n	x	x
CC(C)CNC(=O)CSc1ccc(S(=O)(=O)N2CCN(C)CC2)cn1	n	n	n	n	n	n	x	x
COc1cc(/C=N/Nc2nncn2N)ccc1OCc1c(C)no[n+]1[O-]	n	n	n	n	n	89	n	18
CCC(=O)N(C1=C(NC)C(=O)c2ccccc2C1=O)C(C)C	n	n	n	n	n	80	66	64
Cc1nc2nc(SCC(=O)NCCCN3CCCC(C)C3)nn2c(C)c1Cc1ccccc1Cl (stereo unspecified)	n	n	n	n	n	n	x	x
COCCCNC(=O)c1c(N)n(-c2ccc3c(c2)OCO3)c2nc3ccccc3nc12	n	n	n	n	n	104	n	n
Cc1cc(N=NC(=O)c2ccccc2O)c2ccccc2c1O	n	n	n	n	n	120	94	48
c1ccc2nc(-c3ccc(N4CCOCC4)cc3)ccc2c1	n	n	n	n	n	n	x	x
CCOC(=O)c1sc(NC(=O)c2ccc(C)s2)cc1C	n	n	n	n	n	79	n	n
COc1ccccc1C(=O)NCCCCNC(=O)c1ccccc1OC	n	n	n	n	n	79	59	n
O=C(CCS(=O)(=O)c1cccc2nsnc12)N1CCN(C(=O)c2ccco2)CC1	n	n	n	n	n	91	n	53
COc1cc(C(c2c(C)[nH][nH]c2=O)c2c(C)[nH][nH]c2=O)cc([N+](=O)[O-])c1O	n	n	n	n	n	78	n	44
O=C(CCc1nc(-c2ccc(Cl)cc2)no1)NC1CCCCC1	n	n	n	n	n	n	x	x
NC(=O)[C@@H]1CCCCNc2c(F)cc([N+](=O)[O-])cc2C(=O)N[C@@H](CC(=O)O)C(=O)N[C@@H](CCC(=O)O)C(=O)N1	n	n	n	n	n	110	n	33
Cc1ccc(NC(=O)c2cc(S(=O)(=O)N3CCCCC3)c[nH]2)cc1C	n	n	n	n	n	n	x	x
COCCn1c(SCC(=O)Nc2ccc3c(c2)OCCO3)nnc1-c1ccncc1	n	n	n	n	n	n	x	x
SMILES	OXTR potentiator	CHO parental Ca	OX1R antag-1	V1R ag counter	OXTR ag	OX1R antag-2	OX1R HTRF conf	CHO-K1 HTRF
CCOc1ccccc1NC(=O)C1(S(=O)(=O)c2ccc(Cl)cc2)CC1	n	n	n	n	n	n	x	x
CCOC(=O)C1CCCN(S(=O)(=O)c2cccc3cccnc23)C1 (stereo unspecified)	n	n	n	n	n	n	x	x
O=[N+]([O-])c1cccc(COc2ncnc3cc([N+](=O)[O-])ccc23)c1	n	n	n	n	n	91	n	48
Cc1ccnc(NC(=S)N2CCN(c3cccc(C(F)(F)F)c3)CC2)c1	n	n	n	n	n	n	x	x
Nn1c(SCC(=O)NC2CCCCC2)nnc1-c1ccccc1F	n	n	n	n	n	n	x	x
Cc1cccc(C(=O)NC(=S)Nc2ccccc2C(=O)O)c1	n	n	n	n	n	n	x	x
CC(NCC(=O)Nc1ccccc1C(=O)NC1CC1)c1ccc(S(C)(=O)=O)cc1 (stereo unspecified)	n	n	n	n	n	n	x	x
COc1ccc(-c2ccc(SCC(=O)N3CC(=O)Nc4ccccc43)nn2)cc1	n	n	n	n	n	97	n	n
Nc1c(C(=O)O)ccc2c1C(=O)c1ccccc1C2=O	n	n	n	n	n	107	n	29
Cn1c(C(=O)NCC2CCCO2)cc2c(=O)n3ccccc3nc21 (stereo unspecified)	n	n	n	n	n	n	x	x
COc1ccc2[nH]c3c(N4CC(C)OC(C)C4)ncnc3c2c1 (stereo unspecified)	n	n	n	n	n	n	x	x
CCCCN1CC2=C(C1=O)C(c1ccc(O)cc1)NC(=O)N2C (stereo unspecified)	n	n	n	n	n	n	x	x
Cc1cc2[nH]c(=O)c(=O)[nH]c2cc1S(=O)(=O)Nc1cccc(C)c1C	n	n	n	n	n	n	x	x
COc1cc(-c2cc(=O)c3ccccc3o2)ccc1O	n	n	n	n	n	n	x	x
CCOC(=O)N1CCC(NC(=O)c2cc(COc3ccccc3SC)on2)CC1	n	n	n	n	n	n	x	x
COc1ccc(-n2nc(C(C)=O)c(=O)[nH]c2=O)cc1	n	n	n	n	n	n	x	x
Cc1csc(NC(=O)c2cnc3ccccc3n2)n1	n	n	n	n	n	113	n	48
CC(=O)c1cccc(NC(=O)CCNS(=O)(=O)c2cccc3nonc23)c1	n	n	n	n	n	97	n	23
CCOC(=O)c1nn(-c2ccccc2)c(=O)c(C#N)c1C	n	n	n	n	n	145	n	81
O=C(CSc1nnc2nnc3ccccc3n12)N1CCOCC1	n	n	n	n	n	94	72	103
COc1cccc2[nH]c(C(=O)NC(C)c3ccccc3)cc12 (stereo unspecified)	n	n	n	n	n	n	x	x
Cc1ccc(/C=C2/Sc3ccccc3N(CC(=O)NCCCOC(C)C)C2=O)cc1	n	n	n	n	n	84	70	n
O=C(CC1Nc2ccccc2NC1=O)NCC1COc2ccccc2O1 (stereo unspecified)	n	n	n	n	n	79	65	n
c1ccc(C[n+]2cccc3c4ccccc4ccc32)cc1	n	n	n	n	n	77	n	47
COc1ccc2cc(C(=O)C3CCCN(C(=O)c4cnccn4)C3)ccc2c1 (stereo unspecified)	n	n	n	n	n	97.2	n	n

From PubChem
